Assay results taken from publication PMC7839511 (Antiviral Research, 2021).

Key:
Assay type in all cases: biochemical
SARS-CoV-2 3CLpro = SARS-CoV-2 3CLpro (Severe acute respiratory syndrome coronavirus 2, UniProt P0DTD1); settings: duplex SAMDI-MS assay
[1] = target: rhinovirus HRV3C protease (Human rhinovirus 14, UniProt P03303); assay: 3CLpro and HRV3C duplex SAMDI-MS assay, HRV3C readout
Outline: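 Enzymes preincubated 30 min with test compound. Biotinylated cognate peptides added (10 µM each, final). Reaction ran 30 min, then formic acid quench and bicarbonate neutralisation. Captured on SAMDI chips for 1 h; product conversion AUCprod/(AUCInt Stnd + AUCprod).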

Human Cathepsin L = Human Cathepsin L (Homo sapiens, UniProt P07711); assay: Human cathepsin L assay; settings: FRET Cathepsin L IC50, 10 pM human cathepsin L, 2 μM Z-FR-AMC, pH 5.5
Outline: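 Human enzyme, 10 pM final, preincubated 30 min with test compound at ambient temperature in 20 mM sodium acetate, 1 mM EDTA, 0.005% Brij-35, 5 mM DTT, pH5.5. Started with 2 μM Z-FR-AMC (final). Fluorescence (355/460 excitation/emission) read at 2-min intervals over 30 min. IC50 from four-parameter curve fit.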

Chain of Human Cathepsin L (P07711 114-333): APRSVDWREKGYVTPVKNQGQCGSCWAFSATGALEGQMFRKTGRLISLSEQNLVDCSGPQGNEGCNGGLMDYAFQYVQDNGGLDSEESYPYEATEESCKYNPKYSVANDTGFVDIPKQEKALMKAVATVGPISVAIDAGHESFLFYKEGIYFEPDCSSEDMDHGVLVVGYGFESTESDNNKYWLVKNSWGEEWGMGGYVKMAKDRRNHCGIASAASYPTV
Chain of rhinovirus HRV3C protease (P03303 1538-1719 limits assumed): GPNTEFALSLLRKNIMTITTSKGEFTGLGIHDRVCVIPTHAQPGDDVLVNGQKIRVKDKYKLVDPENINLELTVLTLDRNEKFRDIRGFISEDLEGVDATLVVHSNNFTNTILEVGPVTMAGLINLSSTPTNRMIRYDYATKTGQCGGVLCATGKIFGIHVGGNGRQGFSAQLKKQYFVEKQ

| Compound | inhibition of 3CLpro (in words) (SARS-CoV-2 3CLpro) | IC50 [1] [nM] | IC50 (Human Cathepsin L) [nM] |
| --- | --- | --- | --- |
| CCOC(=O)/C=C/[C@H](C[C@@H]1CCNC1=O)NC(=O)[C@@H](CC(=O)[C@@H](NC(=O)c1cc(C)on1)C(C)C)Cc1ccc(F)cc1 [Rupintrivir] | no observed inhibition | 1.04 | 4400 |
| CC(C)(C)NC(=O)N[C@H](C(=O)N1C[C@H]2[C@@H]([C@H]1C(=O)NC(CC1CCC1)C(=O)C(N)=O)C2(C)C)C(C)(C)C (some centres unmarked) [Boceprevir] |  | > 100000 | 2300 |
